Measured values from ChEMBL document CHEMBL1140906, “Examination of the biological role of the alpha(2-->6)-linked sialic acid in gangliosides binding to the myelin-associated glycoprotein (MAG)” (J Med Chem, 2009).

Legend:
[1] = target: T1, Myelin-associated glycoprotein (Homo sapiens, UniProt P20916); experiment: Binding affinity to human IgG Fc-domain tagged MAG N-terminal domain expressed in CHO cells by surface plasmon resonance
T1 sequence (P20916 whole entry): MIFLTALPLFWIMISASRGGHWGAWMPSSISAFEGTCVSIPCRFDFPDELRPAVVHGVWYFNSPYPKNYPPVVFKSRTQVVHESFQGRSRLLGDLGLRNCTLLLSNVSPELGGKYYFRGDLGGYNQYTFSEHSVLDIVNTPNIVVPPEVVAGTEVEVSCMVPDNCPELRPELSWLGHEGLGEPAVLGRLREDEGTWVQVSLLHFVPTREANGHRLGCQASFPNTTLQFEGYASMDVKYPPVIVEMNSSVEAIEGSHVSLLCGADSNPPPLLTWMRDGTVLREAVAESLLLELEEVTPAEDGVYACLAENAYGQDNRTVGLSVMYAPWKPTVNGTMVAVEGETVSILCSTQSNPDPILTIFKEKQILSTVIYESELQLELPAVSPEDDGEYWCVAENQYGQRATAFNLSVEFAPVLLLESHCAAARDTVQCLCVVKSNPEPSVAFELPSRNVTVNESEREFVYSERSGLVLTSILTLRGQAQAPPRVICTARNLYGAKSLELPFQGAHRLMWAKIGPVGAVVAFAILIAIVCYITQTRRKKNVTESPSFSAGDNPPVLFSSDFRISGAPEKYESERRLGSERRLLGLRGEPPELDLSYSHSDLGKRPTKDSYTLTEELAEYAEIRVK
Outline: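 Fc-MAGd1-3 (three N-terminal MAG domains fused to human IgG Fc, CHO-expressed, protein A-purified) captured on an immobilized anti-human IgG Fc antibody on CM5 chip; reference surface prepared in parallel.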

[2] = target: T2, Myelin-associated glycoprotein (Homo sapiens) (UniProt P20916); experiment: Inhibition of human IgG Fc-domain tagged MAG N-terminal domain expressed in CHO cells assessed as relative inhibition potency by hapten inhibition assay relative to (2R,4S,5R,6R)-5-acetamido-2-(((2R,3R,4R,5R,6R)-5-acetamido-4-((2R,3R,4S,5S,6R)-4-((2S,4S,5R)-5-acetamido-2-carboxy-4-hydroxy-6-((1S,2S)-1,2,3-trihydroxypropyl)tetrahydro-2H-pyran-2-yloxy)-3,5-dihydroxy-6-(hydroxymethyl)tetrahydro-2H-pyran-2-yloxy)-3-hydroxy-6-(2-(trimethylsilyl)ethoxy)tetrahydro-2H-pyran-2-yl)methoxy)-4-hydroxy-6-((1S,2R)-1,2,3-trihydroxypropyl)tetrahydro-2H-pyran-2-carboxylic acid; format: cell-based
T2 sequence (whole entry): T1 sequence (P20916 whole entry)
Outline: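 Hapten inhibition: oligosaccharide added to wells with immobilized Neu5Ac, then Fc-MAGd1-3 precomplexed with alkaline phosphatase-labelled anti-Fc antibody; overnight at 4 °C, washed, bound MAG read by initial rate of fluorescein release from fluorescein diphosphate. IC50 from at least eight concentrations, at least three independent titrations; rIP calculated against the reference compound included in each test.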

Row | Compound | Kd [1] | Ratio IC50 [2]
1 | CC(=O)N[C@H]1[C@H]([C@@H](O)[C@H](O)CNC(=O)c2ccccc2)O[C@@](O[C@H]2[C@@H](O)[C@@H](CO)O[C@@H](O[C@H]3[C@@H](O)[C@@H](CO)O[C@@H](OCC[Si](C)(C)C)[C@@H]3O)[C@@H]2O)(C(=O)O)C[C@@H]1O | 32.6 µM | 61.5
2 | CC(=O)N[C@H]1[C@H]([C@@H](O)[C@H](O)CO)O[C@@](O[C@H]2[C@@H](O)[C@@H](CO)O[C@@H](O[C@@H]3CCO[C@H](COCc4ccc(-c5ccccc5)cc4)[C@@H]3O)[C@@H]2O)(C(=O)O)C[C@@H]1O | – | 1.25
3 | CC(=O)N[C@H]1[C@H]([C@@H](O)[C@H](O)CO)O[C@@](O[C@H]2[C@@H](O)[C@@H](CO)O[C@@H](O[C@@H]3CCO[C@H](COCc4ccccc4)[C@@H]3O)[C@@H]2O)(C(=O)O)C[C@@H]1O | – | 0.59
4 | CC(=O)N[C@H]1[C@H]([C@@H](O)[C@H](O)CNC(=O)c2ccccc2)O[C@@](O[C@H]2[C@@H](O)[C@@H](CO)O[C@@H](O[C@@H]3CCO[C@H](COCc4ccc(-c5ccccc5)cc4)[C@@H]3O)[C@@H]2O)(C(=O)O)C[C@@H]1O | 5 µM | 314
5 | CC(=O)N[C@H]1[C@H](OCC[Si](C)(C)C)O[C@H](CO)[C@H](O)[C@@H]1O[C@@H]1O[C@H](CO)[C@H](O)[C@H](O[C@]2(C(=O)O)C[C@H](O)[C@@H](NC(C)=O)[C@H]([C@@H](O)[C@H](O)CO)O2)[C@H]1O | – | 0.26
6 | CC(=O)N[C@H]1[C@H](OCC[Si](C)(C)C)O[C@H](CO[C@@H](C)C(=O)O)[C@H](O)[C@@H]1O[C@@H]1O[C@H](CO)[C@H](O)[C@H](O[C@]2(C(=O)O)C[C@H](O)[C@@H](NC(C)=O)[C@H]([C@@H](O)[C@H](O)CO)O2)[C@H]1O | – | 0.31
7 | CC(=O)N[C@H]1[C@H]([C@@H](O)[C@H](O)CO)O[C@@](O[C@H]2[C@@H](O)[C@@H](CO)O[C@@H](O[C@@H]3CCO[C@H](CO[C@@H](C)C(=O)O)[C@@H]3O)[C@@H]2O)(C(=O)O)C[C@@H]1O | – | 1.24
8 | CC(=O)N[C@H]1[C@H]([C@@H](O)[C@H](O)CO)O[C@@](OC[C@H]2O[C@@H](OCC[Si](C)(C)C)[C@H](O)[C@@H](O[C@@H]3O[C@H](CO)[C@H](O)[C@H](O[C@]4(C(=O)O)C[C@H](O)[C@@H](NC(C)=O)[C@H]([C@@H](O)[C@H](O)CO)O4)[C@H]3O)[C@H]2O)(C(=O)O)C[C@@H]1O | – | 0.3
9 | CC(=O)N[C@H]1[C@H](OCC[Si](C)(C)C)O[C@H](CO[C@H](C)C(=O)O)[C@H](O)[C@@H]1O[C@@H]1O[C@H](CO)[C@H](O)[C@H](O[C@]2(C(=O)O)C[C@H](O)[C@@H](NC(C)=O)[C@H]([C@@H](O)[C@H](O)CO)O2)[C@H]1O | – | 0.17
10 | CC(=O)N[C@H]1[C@H]([C@@H](O)[C@H](O)CO)O[C@@](O[C@H]2[C@@H](O)[C@@H](CO)O[C@@H](O[C@@H]3CCO[C@H](CO)[C@@H]3O)[C@@H]2O)(C(=O)O)C[C@@H]1O | – | 0.76
11 | CC(=O)N[C@H]1[C@H]([C@@H](O)[C@H](O)CNC(=O)c2ccc(Cl)cc2)O[C@@](O[C@H]2[C@@H](O)[C@@H](CO)O[C@@H](O[C@@H]3CCO[C@H](COCc4ccc(-c5ccccc5)cc4)[C@@H]3O)[C@@H]2O)(C(=O)O)C[C@@H]1O | 2.83 µM | 377
12 | CC(=O)N[C@H]1[C@H](OCC[Si](C)(C)C)O[C@H](CO[C@@H](Cc2ccccc2)C(=O)O)[C@H](O)[C@@H]1O[C@@H]1O[C@H](CO)[C@H](O)[C@H](O[C@]2(C(=O)O)C[C@H](O)[C@@H](NC(C)=O)[C@H]([C@@H](O)[C@H](O)CO)O2)[C@H]1O | – | 0.4
13 | CC(=O)N[C@H]1[C@H]([C@@H](O)[C@H](O)CO)O[C@@](O[C@H]2[C@@H](O)[C@@H](CO)O[C@@H](O[C@H]3[C@@H](O)[C@@H](CO)O[C@@H](OCC[Si](C)(C)C)[C@@H]3O)[C@@H]2O)(C(=O)O)C[C@@H]1O | – | 0.3
14 | CC(=O)N[C@H]1[C@H]([C@@H](O)[C@H](O)CO)O[C@@](O[C@H]2[C@@H](O)[C@@H](CO)O[C@@H](O[C@@H]3CCO[C@H](CO[C@H](C)C(=O)O)[C@@H]3O)[C@@H]2O)(C(=O)O)C[C@@H]1O | – | 0.98
15 | CC(=O)N[C@H]1[C@H]([C@@H](O)[C@H](O)CO)O[C@@](O[C@H]2[C@@H](O)[C@@H](CO)O[C@@H](O[C@@H]3CCO[C@H](CO[C@@H](Cc4ccccc4)C(=O)O)[C@@H]3O)[C@@H]2O)(C(=O)O)C[C@@H]1O | – | 0.4
